In brackets after ≈: the same amount, converted by molar mass. Activity calls are given as the source filed them. The calls are words filed in the database; no cut-off is given here.
Tests used:
[1] = system: Mycobacterium tuberculosis; experiment: Antimycobacterial activity against active stage of Mycobacterium tuberculosis H37Ra ATCC 25177 at 3 to 30 ug/ml by XRMA relative to control; assay type: functional
How it was run: (§1)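 Mtb H37Ra, from a -80 °C stock subcultured once in liquid medium, grown in M. pheli minimal medium (KH2PO4, trisodium citrate, MgSO4, asparagine, glycerol; pH 6.6) in 96-well plates. Primary screen at 30, 10 and 3 µg/mL. XTT reduction menadione read-out at 470 nm against cell-free blank. % inhibition = (control − compound)/(control − blank) × 100, with DMSO-vehicle wells as 100% growth. Duplicates.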

[2] = system: Mycobacterium tuberculosis; experiment: Antimycobacterial activity against dormant stage of Mycobacterium tuberculosis H37Ra ATCC 25177 at 3 to 30 ug/ml by XRMA relative to control; assay type: functional; how it was run: as §1
[3] = system: Mycobacterium tuberculosis; experiment: Antimycobacterial activity against active stage of Mycobacterium tuberculosis H37Ra ATCC 25177 by XRMA; assay type: functional, organism-based
How it was run: (§2)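 Mtb H37Ra in M. pheli medium (pH 6.6) in 96-well plates. XTT reduction menadione read-out at 470 nm, with DMSO vehicle as 100% growth. MIC derived from the dose-response curve. Duplicates, average ± standard deviation.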

[4] = system: Mycobacterium tuberculosis; experiment: Antimycobacterial activity against dormant stage of Mycobacterium tuberculosis H37Ra ATCC 25177 by XRMA; assay type: functional, organism-based; how it was run: as §2
[5] = system: Staphylococcus aureus; experiment: Antibacterial activity against Staphylococcus aureus NCIM 2010 at 3 ug/ml after 8 hrs relative to control; assay type: functional
How it was run: (§3)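 Cultures grown to OD600 of 1, then set at 0.1 OD600 and exposed to compound at 3 µg/mL for 8 h at 37 °C. Ampicillin was the positive control. Activity is reported as % inhibition.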

[6] = system: Bacillus subtilis; experiment: Antibacterial activity against Bacillus subtilis NCIM 2079 at 3 ug/ml after 8 hrs relative to control; assay type: functional; how it was run: as §3

SMILES | Activity [1] | Activity [2] | IC50 [3] [µg/mL] | IC90 [3] [µg/mL] | IC50 [4] [µg/mL] | IC90 [4] [µg/mL] | Activity [5] [%] | Activity [6] [%]
c1ccc(-n2cc(C(c3c[nH]c4ccccc34)c3c[nH]c4ccccc34)nn2)cc1 | Active | Active | – | – | – | – | – | –
Clc1cccc(-n2cc(C(c3c[nH]c4ccc(Br)cc34)c3c[nH]c4ccc(Br)cc34)nn2)c1 | >87.18% | >87.18% | 0.22 (≈ 0.378 µM) | 13.5 (≈ 23.2 µM) | 0.12 (≈ 0.206 µM) | 9.84 (≈ 16.9 µM) | 71.77 | –
CO[C@H]1/C=C/O[C@@]2(C)Oc3c(C)c(O)c4c(O)c(c(/C=N/N5CCN(C)CC5)c(O)c4c3C2=O)NC(=O)/C(C)=C\C=C\[C@H](C)[C@H](O)[C@@H](C)[C@@H](O)[C@@H](C)[C@H](OC(C)=O)[C@@H]1C [RIFAMPIN] | – | – | 0.02 (≈ 0.0243 µM) | 0.53 (≈ 0.644 µM) | – | 0.8 (≈ 0.972 µM) | – | –
Clc1ccc(-n2cc(C(c3c[nH]c4ccccc34)c3c[nH]c4ccccc34)nn2)cc1 | Active | Active | – | – | – | – | – | –
COc1ccc(-n2cc(C(c3c[nH]c4ccc(Br)cc34)c3c[nH]c4ccc(Br)cc34)nn2)cc1 | >88.22% | >88.22% | – | – | – | – | – | –
CC(=O)Nc1ccc(-n2cc(C(c3c[nH]c4ccc(Br)cc34)c3c[nH]c4ccc(Br)cc34)nn2)cc1 | >87.18% | >87.18% | 1.52 (≈ 2.52 µM) | 6.16 (≈ 10.2 µM) | 1 (≈ 1.65 µM) | 3 (≈ 4.96 µM) | – | >70
O=[N+]([O-])c1ccccc1-n1cc(C(c2c[nH]c3ccc(Br)cc23)c2c[nH]c3ccc(Br)cc23)nn1 | >87.18% | >87.18% | 2.27 (≈ 3.83 µM) | > 30 | 1 (≈ 1.69 µM) | 30 (≈ 50.7 µM) | – | –
Cc1ccc(-n2cc(C(c3c[nH]c4ccc(Br)cc34)c3c[nH]c4ccc(Br)cc34)nn2)cc1 | Active | Active | – | – | – | – | – | –
Clc1ccc(-n2cc(C(c3c[nH]c4ccc(Br)cc34)c3c[nH]c4ccc(Br)cc34)nn2)cc1 | >88.22% | >88.22% | – | – | – | – | – | >70
COc1ccccc1-n1cc(C(c2c[nH]c3ccc(Br)cc23)c2c[nH]c3ccc(Br)cc23)nn1 | Active | Active | – | – | – | – | – | –
CC(=O)Nc1ccc(-n2cc(C(c3c[nH]c4ccccc34)c3c[nH]c4ccccc34)nn2)cc1 | Active | Active | – | – | – | – | – | –
O=[N+]([O-])c1ccccc1-n1cc(C(c2c[nH]c3ccccc23)c2c[nH]c3ccccc23)nn1 | Active | Active | – | – | – | – | – | –
COc1ccccc1-n1cc(C(c2c[nH]c3ccccc23)c2c[nH]c3ccccc23)nn1 | Active | Active | – | – | – | – | – | –
O=[N+]([O-])c1ccc(-n2cc(C(c3c[nH]c4ccc(Br)cc34)c3c[nH]c4ccc(Br)cc34)nn2)cc1 | >87.18% | >87.18% | 14.8 (≈ 25 µM) | > 30 | 2.96 (≈ 5 µM) | > 30 | – | –
Brc1ccc2[nH]cc(C(c3cn(-c4ccccc4)nn3)c3c[nH]c4ccc(Br)cc34)c2c1 | >87.18% | >87.18% | 2.19 (≈ 4 µM) | 30 (≈ 54.8 µM) | 1.55 (≈ 2.83 µM) | 9.39 (≈ 17.2 µM) | – | >70
Clc1cccc(-n2cc(C(c3c[nH]c4ccccc34)c3c[nH]c4ccccc34)nn2)c1 | >87.18% | >87.18% | 2.04 (≈ 4.81 µM) | > 30 | 0.37 (≈ 0.873 µM) | > 30 | – | –
COc1ccc(-n2cc(C(c3c[nH]c4ccccc34)c3c[nH]c4ccccc34)nn2)cc1 | Active | Active | – | – | – | – | – | –
Cc1ccc(-n2cc(C(c3c[nH]c4ccccc34)c3c[nH]c4ccccc34)nn2)cc1 | Active | Active | – | – | – | – | – | –
O=[N+]([O-])c1cccc(-n2cc(C(c3c[nH]c4ccc(Br)cc34)c3c[nH]c4ccc(Br)cc34)nn2)c1 | >87.18% | >87.18% | 6.25 (≈ 10.6 µM) | > 30 | 2.56 (≈ 4.32 µM) | > 30 | – | >70
O=[N+]([O-])c1ccc(-n2cc(C(c3c[nH]c4ccccc34)c3c[nH]c4ccccc34)nn2)cc1 | Active | Active | – | – | – | – | – | –

— ChEMBL document CHEMBL4257499, “Triazole-diindolylmethane conjugates as new antitubercular agents: synthesis, bioevaluation, and molecular docking” (Medchemcomm, 2018)
